# Assay outcomes: PubChem BioAssay, several laboratories
# Shown are actives, neighbours in structure and some others; about 7.9% of the full set was active somewhere.
# HEK293 NFkB inh: lowers PMA/ionomycin-induced NF-kB signal in HEK293 cells; HEK-293 NF-kB luciferase reporter, luminescence; inhibition, % at 3 µM; actives 0.21% (n = 62,000);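 active = inhibition above the mean of all tested compounds plus 3 SD, cut at about 40% in these data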;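 note: 0% = stimulated DMSO wells and 100% = 10 µM reference inhibitor 5653914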
#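 System: NF-kB luciferase reporter HEK-293 cells | Replication: Single test | Control set: DMSO vs reference inhibitor | Evaluation: % inhibition | Schedule: 1 h pretreatment, 16 h stimulation, 37 °C | Probe or stimulus: PMA with ionomycin | Compound dosing: One dose, 3 µM | Detection: Luciferase luminescence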
# D1 mod: allosterically modulates the human D1 dopamine receptor; P21728; HEK293 D1, CRE-luciferase, dopamine EC30 potentiation; actives deviate in either direction; B-score at 10 µM; actives 5.9% (n = 58,000); AID 641;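 active = luminescence count or its row- and column-corrected plate score outside the 99.7% band of the plate's sample wells, on either side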
# JNK3 inh: blocks human JNK3 kinase activity; actives 0.61% (n = 60,000); inhibition, % at 8 µM; purified JNK3 kinase activity, HTS; in the data active = inhibition above about 17%;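 note: 0% = DMSO and 100% = reference inhibitor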
# SF1 activator: activators of human nuclear receptor SF-1; actives 1.9% (n = 65,000); Q13285; CHO-K1 Gal4-SF-1 LBD luciferase reporter; % increase over DMSO SF-1-specific signal; activation, % at 10 µM;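 active = activation above the mean activation of all tested compounds plus 3 SD, cut at about 50% in these data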
#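 Compound – one dose, 10 µM compound, 1% DMSO · Test system – transient Gal4-SF-1 LBD reporter, CHO-K1 · Input – 4,000 cells in each well · Read-out basis – percent activation relative to DMSO median and mock-transfected background · Replicates – single measurement per compound · Technique – steady-glow luciferase luminescence, read after 15 min reagent incubation · Timing – 20 h compound treatment, 37 °C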
# RORA act: activators of human nuclear receptor RORA. CHO-K1 Gal4-RORA LBD luciferase reporter, luminescence; percent increase over mock-subtracted basal signal. activation, % at 10 µM. actives 1.5% (n = 65,000). AID 560;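 active = activation above the mean of all tested compounds plus 3 SD, cut at about 49% in these data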;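 note: 0% = DMSO-treated RORA cells and 100% = added signal equal to DMSO minus mock-transfected cells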
# Target sequence (P35398 whole entry, looked up, the tested form may be a part): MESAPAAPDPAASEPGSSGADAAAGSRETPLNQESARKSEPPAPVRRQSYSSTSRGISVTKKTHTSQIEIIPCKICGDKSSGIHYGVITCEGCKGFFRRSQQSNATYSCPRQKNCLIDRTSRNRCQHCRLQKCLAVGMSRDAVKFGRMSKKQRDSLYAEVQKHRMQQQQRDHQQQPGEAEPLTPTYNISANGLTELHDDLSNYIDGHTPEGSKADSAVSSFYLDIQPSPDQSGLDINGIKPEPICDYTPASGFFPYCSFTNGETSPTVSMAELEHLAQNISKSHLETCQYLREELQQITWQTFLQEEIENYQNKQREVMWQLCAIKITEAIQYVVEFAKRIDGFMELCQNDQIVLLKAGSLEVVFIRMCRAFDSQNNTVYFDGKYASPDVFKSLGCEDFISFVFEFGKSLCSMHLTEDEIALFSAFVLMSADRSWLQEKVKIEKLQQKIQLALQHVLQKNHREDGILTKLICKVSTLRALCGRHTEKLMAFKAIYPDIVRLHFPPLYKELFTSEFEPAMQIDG
# D1 PAM confirm: D1 receptor (human) allosteric modulation, confirmed | shares compounds with D1 mod | HEK293 D1 CRE-luciferase, dopamine EC30 potentiation; active compounds read high | luminescence at 10 µM | actives 88% (n = 2,200) | AID 642;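 active = luminescence in either of two replicates above the same-plate mean plus 3 SD of the low-dose dopamine control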
# D1 no dopamine: D1 (human) signaling in absence of dopamine; shares compounds with D1 mod; HEK293 D1 CRE-luciferase, luminescence, no dopamine; active compounds read high; luminescence at 10 µM; actives 0.8% (n = 1,900); AID 646; in the data active = luminescence above about 3900
# Isoprot counter: isoproterenol response counter-screen activity for D1 modulators | shares compounds with D1 mod | HEK293 D1 CRE-luciferase, isoproterenol EC30 counter-screen | calls only at 10 µM | actives 63% (n = 2,200);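 active = luminescence in either replicate above plate mean of wells with a partly effective reference agonist dose plus 3 SD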;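 note: isoproterenol raises cAMP through native beta-adrenoceptor Gs so signal bypasses D1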
# * hit, by the source's call; i = inactive; . = no result given; + = active, no number.
SMILES,HEK293 NFkB inh,D1 mod,JNK3 inh,SF1 activator,RORA act,D1 PAM confirm,D1 no dopamine,Isoprot counter
CCN(CCO)Cc1cc(=O)oc2c(C)c(C)ccc12,8,1.5,-5,8,-9,.,.,.
COc1cc(S(=O)(=O)N2CCOCC2)ccc1NC(=O)c1cc2c(s1)CCC2,7,.,.,-21,5,.,.,.
O=C1[C@@H]2C(c3ccccc3Cl)=NO[C@@H]2C(=O)N1Cc1ccccc1,14,0.049,1,4,-19,.,.,.
COCCn1cnnc1SCC(=O)Nc1ccccc1C(=O)Nc1ccc2c(c1)OCO2,10,.,-8,8,18,.,.,.
O=S(=O)(c1ccccc1)c1nc(-c2ccco2)oc1N1CCCCCC1,19,6.6*,-6,-14,-6,10268*,1700,i
C/C=C/Cn1c(Br)nc2c1c(=O)[nH]c(=O)n2C,7,3.8,4,-7,8,.,.,.
CN(CC(=O)NCc1cccc(F)c1)C(=O)c1ccco1,-14,0.21,-3,22,-7,.,.,.
Cn1c(=O)[nH]c(=O)c2c1nc(N1CCCCC1)n2CCOc1ccccc1,15,14*,2,-11,-7,22140*,1548,+
COc1ccccc1N1C(=O)c2ccccc2NC1c1ccncc1 (stereo not given),11,0.81,.,9,0,.,.,.
Cc1cc(Nc2ccccc2C(=O)O)nc2nc3ccccc3c(=O)n12,16,0.0081,3,-6,-1,.,.,.
CCCCC(=O)Nc1ccc(NC(=O)CCCC)nc1,0,.,2,1,-13,.,.,.
COc1ccc(OC)c(N=CC2=C(O)CC(C)(C)CC2=O)c1,21,-1.2,-13,14,10,.,.,.
CCCCNC(=O)Nc1ccc(Br)cn1,5,7.2*,.,30,14,12048*,1684,i
CC(C)(C)C1CCc2onc(C(=O)Nc3cccnc3)c2C1 (stereo not given),24,10*,3,-15,8,19704*,1720,+
CCOc1cc(-c2nc(-c3ccccc3OC)no2)cc(OCC)c1OCC,17,1.6,-11,-1,-7,.,.,.
COc1ccc(NC(=O)c2cccs2)cc1OC,12,8*,-4,0,12,13868*,1416,+
CCOC(=O)C1=C(C)Nc2nc(SC)nn2C1c1ccc(C(=O)OC)cc1 (stereo not given),5,4*,1,-5,-12,8432*,1672,i
CCOc1ccc(N2C(=O)c3cccnc3C2Nc2ccc(F)cc2)cc1 (stereo not given),-1,0.012,1,8,2,.,.,.
Cc1ccc(N2CC(c3nc4ccccc4[nH]3)CC2=O)c(C)c1 (stereo not given),7,11*,5,8,-22,6760,1648,i
CCN(CC)c1ncc(C)c(=O)[nH]1,.,-0.42,-3,0,-17,.,.,.
COC(=O)c1cc(C(=O)OC)cc(S(=O)(=O)Nc2ccc(Cl)c(N)c2)c1,11,1,-3,-3,-12,.,.,.
CCN(CC)S(=O)(=O)c1cccc(-c2nnc(SCc3nnc(-c4cccs4)o3)n2N)c1,7,-0.29,.,-1,10,.,.,.
CCCCc1c(O)c2ccccc2[nH]c1=O,-4,-0.021,-2,5,-6,.,.,.
CCNc1nc(Oc2ccc(=O)n(-c3ccccc3)n2)nc(N2CCOCC2)n1,-5,10*,-1,14,-10,18936*,1592,+
Cc1ccc2oc(=O)cc(CN3CCC(C)CC3)c2c1,-5,2.9,7,-3,-5,.,.,.
SMILES,HEK293 NFkB inh,D1 mod,JNK3 inh,SF1 activator,RORA act,D1 PAM confirm,D1 no dopamine,Isoprot counter
Nc1nonc1-n1nncc1-c1ccccc1,22,5.9*,.,14,12,10724*,1496,+
CC(C)COP(=O)(c1ccc(N(C)C)cc1)C(O)c1ccccc1F (stereo not given),23,1.4,0,16,-12,.,.,.
CC(=O)N1CCC2(CC1)C(C#N)=C(N)Oc1c2sc2nc(C)cc(C)c12,23,4.9*,-1,1,-4,14572*,1432,i
COc1ccc(N2CCN(c3nc(NCCc4ccc(OC)c(OC)c4)nc(OC)n3)CC2)cc1,-5,2.8*,-9,-16,-15,11472*,1500,+
CCCn1c(N2CCN(CC(=O)c3c(C)n(C)c4ccccc34)CC2)nc2c1c(=O)[nH]c(=O)n2C,14,4.4*,-8,18,17,12284*,1832,+
C=CCc1c(C)nc(SC)nc1Nc1ccc(C(=O)O)cc1,7,8.2*,4,-3,23,11532*,.,i
CCCCSc1nc(CCC)cc(=O)[nH]1,.,5.3*,.,.,.,15600*,1616,+
CCOC(=O)c1c(NC(=O)c2ccco2)sc2c1CCCCC2,10,3,2,-6,-15,.,.,.
O=C(OCc1csc(-c2ccccc2)n1)c1cccs1,0,0.34,4,43,31,.,.,.
Cc1ccc(N2C(=O)CSC2c2cccnc2)cc1F (stereo not given),5,.,-2,6,-9,.,.,.
O=C(c1cccc(F)c1)N1CCc2ccccc2C1,6,4.6*,2,10,7,9556*,12280*,i
CCOC(=O)Nc1ccccc1C(=O)N1CCOCC1,-24,-0.37,5,4,-1,.,.,.
COc1ccc(CCNS(=O)(=O)c2ccccc2)cc1OC,11,4.2*,-6,-13,0,15812*,2400,+
CCSC(C)CC1C/C(=N/O)c2c(CC)noc2C1 (stereo not given),-10,5.3*,0,-17,-22,8312*,1736,i
O=C(NC1CCCC1)C(c1ccco1)N(Cc1ccccc1)C(=O)c1csnn1 (stereo not given),10,-1,3,4,-25,.,.,.
CCn1c2ccccc2c2nnc(SCc3ccc(C(=O)OC)o3)nc21,12,5.6*,0,8,-20,9356*,1384,+
Cc1ccc(NC2c3ncccc3C(=O)N2C2CCCCC2)cc1 (stereo not given),14,11*,4,-1,-8,13584*,.,+
CSc1cc(/C=N/O)c(SC)s1,9,6.9*,5,-16,3,12744*,1664,i
Nc1nc(-c2cccs2)c(NC(=O)c2ccccc2)s1,19,6*,-8,7,5,14100*,1740,+
N#Cc1c(-c2ccco2)cc(-c2ccc(F)cc2)nc1N,17,9.9*,0,10,27,16300*,2000,+
COc1ncnc2c1oc1nc(CC(C)C)c3c(c12)CCCC3,10,0.96,0,9,-3,.,.,.
